Measurements: PubChem BioAssay
Active and inactive are the calls of the source.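 How the source made its calls, unless noted: active means viability at or below 10% of carrier control in both of two separate runs; inconclusive means viability at or below 10% in only one of the two runs; inactive means the rest.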 Peptide text beside a SMILES is read from it. * marks the point of attachment. Boc = CC(C)(C)OC(=O)*

How the values were obtained:
[1] = Her2 expression decrease, cell viability multiplex – SKBR3 breast tumor cells, AlphaScreen, ATP viability, primary screen (AID 461;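 active means Her2 level under about 52% in both replicate screens, with viability over 70% of control, limit read from the data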;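 on Her2 level: lower value means less Her2 protein in the cells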;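 on viability: percent of carrier control wells set as 100% viability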); conditions: SKBR3 Her2 protein level, 18-24 h, measured here: SKBR3 viability, ATP luminescence, at 10 µM
[2] = target: Receptor tyrosine-protein kinase erbB-2 (Homo sapiens) (UniProt P04626); experiment: as above; conditions: 18-24 h, at 10 µM, stronger effect = lower value
[3] = reduced viability of SK-BR-3 breast cancer cells – cell-based, 24 h, human, pilot screen (AID 572); conditions: SK-BR-3 viability, CellTiter-Glo luminescence, at 10 µM, stronger effect = lower value;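 further: compound exposure lasted between 18 and 24 h rather than exactly 24 h; 100% = carrier-treated control wells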
[4] = HUVEC growth inhibition – cell-based, human, primary screen (AID 575;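 active means viability at or below 30% in both replicate assays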;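 further: 100% = median of untreated cell wells with 0.1% DMSO on each plate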); conditions: HUVEC proliferation, CellTiter-Glo luminescence, 72 h; at 10 µM; stronger effect = lower value
Outline: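 material = primary HUVEC, no more than 12 passages | input = 1250 cells per well | controls = vehicle and MePR control wells | measured by = CTG luminescence | times = 72 h compound incubation | format = collagen-coated 384-well format | read-out = % viability vs DMSO wells | doses = single 10 µM dose, 0.1% DMSO, from 5x medium stock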

[5] = H69AR cell proliferation blockers – human, duplicate replicates, primary screen (AID 580;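 active means viability at or under a set limit in both replicates, limit being median viability minus 3 SD, cut at about 48% in these data, passing the limit was not always enough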;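 further: 100% = mean luminescence of untreated wells and 0% = no signal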); conditions: H69AR lung tumor cells viability, ATP luminescence, 72 h; at 10 µM; stronger effect = lower value
[6] = MRP1 drug-resistance reversers in H69AR cells – cell-based, doxorubicin co-treatment, pilot screen (AID 601;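 active means viability loss from added drug above about 55%, and viability with drug at most 40%, in both replicates, limit read from the data, passing the limit was not always enough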); conditions: CellTiter-Glo, 72 h, at 10 µM; for differential viability (reversal): stronger effect = higher value
[7] = yeast transport mutant growth inhibition pilot in 384-well plates, post-Golgi transport modulator project (AID 636; in the data active means inhibition above about 31%); conditions: absorbance 615 nm, about 18 h, stronger effect = higher value
[8] = growth suppression of yeast trafficking mutant, preliminary HTS, modulators of trafficking downstream of Golgi apparatus project, 1536-format plate, OD 615 nm (AID 637; in the data active means inhibition above about 30%); conditions: yeast transport mutant growth, absorbance 615 nm, 18 h; stronger effect = higher value
[9] = H69AR cells + 2 uM doxorubicin, measured here: viability with 2 uM doxorubicin, stronger effect = lower value
[10] = H69AR cells, compound alone cytotoxicity

Receptor tyrosine-protein kinase erbB-2 (Homo sapiens), sequence (P04626 whole entry, looked up): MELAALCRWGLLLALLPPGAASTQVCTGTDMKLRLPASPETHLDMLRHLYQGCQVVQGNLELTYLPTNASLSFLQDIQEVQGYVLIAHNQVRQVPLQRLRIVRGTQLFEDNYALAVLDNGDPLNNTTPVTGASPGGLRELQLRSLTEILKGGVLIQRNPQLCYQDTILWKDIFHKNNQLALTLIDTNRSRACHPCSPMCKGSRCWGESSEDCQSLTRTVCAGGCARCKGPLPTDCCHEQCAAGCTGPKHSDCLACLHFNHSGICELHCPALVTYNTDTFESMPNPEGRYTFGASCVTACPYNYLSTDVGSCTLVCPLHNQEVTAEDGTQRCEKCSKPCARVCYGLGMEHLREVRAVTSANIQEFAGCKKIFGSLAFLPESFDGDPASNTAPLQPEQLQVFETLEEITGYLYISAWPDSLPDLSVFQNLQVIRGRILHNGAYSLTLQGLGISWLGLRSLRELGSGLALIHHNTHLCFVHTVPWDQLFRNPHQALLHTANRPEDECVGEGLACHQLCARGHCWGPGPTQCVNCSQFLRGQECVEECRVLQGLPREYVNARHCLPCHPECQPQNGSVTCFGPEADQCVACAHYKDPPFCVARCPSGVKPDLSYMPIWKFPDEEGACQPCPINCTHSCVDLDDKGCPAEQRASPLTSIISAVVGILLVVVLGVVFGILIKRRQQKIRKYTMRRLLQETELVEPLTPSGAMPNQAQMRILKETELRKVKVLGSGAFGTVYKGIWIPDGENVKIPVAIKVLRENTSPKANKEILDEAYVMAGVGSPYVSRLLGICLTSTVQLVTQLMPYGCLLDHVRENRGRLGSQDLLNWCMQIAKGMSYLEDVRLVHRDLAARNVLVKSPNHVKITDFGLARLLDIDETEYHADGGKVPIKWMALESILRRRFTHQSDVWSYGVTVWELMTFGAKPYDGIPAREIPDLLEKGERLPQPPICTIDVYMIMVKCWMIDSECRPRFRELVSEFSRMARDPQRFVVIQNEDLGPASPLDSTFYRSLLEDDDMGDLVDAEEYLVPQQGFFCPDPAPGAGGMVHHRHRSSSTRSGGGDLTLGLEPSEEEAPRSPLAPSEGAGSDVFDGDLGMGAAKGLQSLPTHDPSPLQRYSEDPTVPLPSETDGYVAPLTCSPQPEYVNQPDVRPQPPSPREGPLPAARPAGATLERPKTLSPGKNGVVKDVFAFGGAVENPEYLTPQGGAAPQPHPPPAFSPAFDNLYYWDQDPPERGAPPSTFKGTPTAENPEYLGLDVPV

Row | Structure (SMILES) | viability [1] [%] | Her2 level [2] | viability [3] | viability [4] | viability [5] | differential viability (reversal) ([6]; H69AR cells + 2 uM doxorubicin) | viability [6, 9] [%] | viability [6, 10] [%] | inhibition [7] | inhibition [8]
1 | CCCN1C=CC(=C2C(=O)c3ccccc3C2=O)C=C1 | 88 | 123% (inactive) | 88% (inactive) | 42.9% (inactive) | 40.8% (active) | -3% (inactive) | 43.8 | 40.8 | -1.92% (inactive) | 1% (inactive)
2 | CC(NC(=O)OC(C)(C)C)C(=O)N1CCCC1C(=O)NC(Cc1ccccc1)C(N)=O (stereo not drawn) (Boc-Ala-Pro-Phe-NH2; configuration not given here) | 105 | 94% (inactive) | 105% (inactive) | 95.6% (inactive) | 101% (inactive) | 4.26% (inactive) | 97.1 | 101 | -1.73% (inactive) | 4.68% (inactive)
3 | O=C1CCCc2c1cc(C(=O)NCc1ccco1)c(=O)n2-c1ccc(Cl)cc1 | 88 | 110% (inactive) | 88% (inactive) | 80.8% (inactive) | 93.5% (inactive) | 13% (inactive) | 80.5 | 93.5 | -4.8% (inactive) | -3.39% (inactive)
4 | Cc1ncoc1C(=O)Nc1cccc(Cl)c1C | 104 | 114% (inactive) | 104% (inactive) | 113% (inactive) | 101% (inactive) | 15.6% (inactive) | 85.1 | 101 | -3.78% (inactive) | 0.33% (inactive)
5 | CC(C)(C)C1CCc2[nH]nc(C(=O)O)c2C1 (stereo not given) | 104 | 86.5% (inactive) | 104% (inactive) | 92.3% (inactive) | 98% (inactive) | 3% (inactive) | 95 | 98 | -2.43% (inactive) | 1.11% (inactive)
6 | C=CCN(C(=O)CNS(=O)(=O)c1ccccc1)C(C(=O)NCCOC)c1ccncc1 (stereo not given) | 100 | 103% (inactive) | 100% (inactive) | 97.6% (inactive) | 102% (inactive) | 5.81% (inactive) | 96.3 | 102 | -4.27% (inactive) | -9.84% (inactive)
7 | O=[n+]1c2c(n([O-])c3c1CCCC3)CCCC2 | 108 | 91% (inactive) | 108% (inactive) | 93.9% (inactive) | 88.6% (inactive) | -8.33% (inactive) | 96.9 | 88.6 | -0.65% (inactive) | 7.38% (inactive)
8 | NCc1cccc(-n2cccn2)c1 | 110 | 103% (inactive) | 110% (inactive) | 93.2% (inactive) | 82.6% (inactive) | -10.1% (inactive) | 92.8 | 82.6 | -3.64% (inactive) | -2.7% (inactive)
9 | N#Cc1cnc(SCC(=O)Nc2ccccc2C(F)(F)F)nc1N | 88.5 | 81.5% (inactive) | 88.5% (inactive) | 99.7% (inactive) | 90.2% (inactive) | 1.73% (inactive) | 88.5 | 90.2 | -4.4% (inactive) | 5.9% (inactive)
10 | CC(C)CNC(=O)c1c(N)n(/N=C/c2ccccn2)c2nc3ccccc3nc12 | 88.5 | 92.5% (inactive) | 88.5% (inactive) | 80.4% (inactive) | 83.9% (inactive) | 2.92% (inactive) | 81 | 83.9 | -4.67% (inactive) | -1.48% (inactive)
11 | CCCCN(CC)CCCNC(=O)CS(=O)(=O)Cc1nc(-c2cccc(OC)c2)oc1C | 92 | 112% (inactive) | 92% (inactive) | 80.1% (inactive) | 97.2% (inactive) | 10.4% (inactive) | 86.7 | 97.2 | 0.66% (inactive) | -11.3% (inactive)
12 | COc1ccc(NC(=O)CN(c2ccc(C)cc2)S(C)(=O)=O)c(OC)c1 | 90 | 118% (inactive) | 90% (inactive) | 84.8% (inactive) | 101% (inactive) | 11.9% (inactive) | 89.4 | 101 | -2.63% (inactive) | -3.5% (inactive)
13 | CCc1nnc(NC(=O)c2cc3c(s2)CCCCC3)s1 | 92.5 | 108% (inactive) | 92.5% (inactive) | 90.5% (inactive) | 76.1% (inactive) | -2.58% (inactive) | 78.7 | 76.1 | -1.17% (inactive) | -3.44% (inactive)
14 | O=C(CN(Cc1ccc2c(c1)OCO2)C(=O)CNS(=O)(=O)c1ccccc1)NCc1ccco1 | 97 | 86.5% (inactive) | 97% (inactive) | 107% (inactive) | 99.4% (inactive) | 2.35% (inactive) | 97 | 99.4 | 0.41% (inactive) | -1.31% (inactive)
15 | CCCn1c(NCc2ccc3c(c2)OCO3)nc2ccccc21 | 94 | 85% (inactive) | 94% (inactive) | 80.1% (inactive) | 97.2% (inactive) | 12.3% (inactive) | 84.9 | 97.2 | -5.6% (inactive) | -1.13% (inactive)
16 | C=C(C)CSc1nnc(-c2cccc(S(=O)(=O)N(C)C)c2)n1-c1cc(OC)ccc1OC | 75 | 93.5% (inactive) | 75% (inactive) | 95.4% (inactive) | 95.9% (inactive) | 4.91% (inactive) | 90.9 | 95.9 | -3.55% (inactive) | -2.55% (inactive)
17 | COc1cc(NS(=O)(=O)N2CCCC2)cc(OC)c1OC | 83.5 | 95.5% (inactive) | 83.5% (inactive) | 94.8% (inactive) | 92.2% (inactive) | 8.42% (inactive) | 83.8 | 92.2 | -7.57% (inactive) | -2.95% (inactive)
18 | CN(Cc1cccs1)C(=O)CCc1ccc(S(=O)(=O)N2CCOCC2)cc1 | 97.5 | 116% (inactive) | 97.5% (inactive) | 111% (inactive) | 87.4% (inactive) | -10.2% (inactive) | 97.6 | 87.4 | -5.06% (inactive) | -12.5% (inactive)
19 | O=C(CSc1nc(O)c(Cc2ccccc2)c(=O)[nH]1)Nc1ccccc1 | 103 | 97% (inactive) | 103% (inactive) | 106% (inactive) | 86.2% (inactive) | 0.23% (inactive) | 85.9 | 86.2 | -2.08% (inactive) | -2.33% (inactive)
20 | COc1cccc(Cn2c(Oc3ccccc3)nc3c2c(=O)n(C)c(=O)n3C)c1 | 100 | 104% (inactive) | 100% (inactive) | 72.7% (inactive) | 83.8% (inactive) | 3.32% (inactive) | 80.5 | 83.8 | -0.13% (inactive) | 6.07% (inactive)
21 | C=CCn1c(SCC(=O)O)nnc1-c1cccc(Cl)c1 | 116 | 107% (inactive) | 116% (inactive) | 103% (inactive) | 109% (inactive) | 12.6% (inactive) | 96.3 | 109 | -5.19% (inactive) | -3.67% (inactive)
22 | COc1ccc(N2CCN(C(=O)C(OC(C)=O)c3ccccc3)CC2)cc1 (stereo not given) | 96.5 | 99% (inactive) | 96.5% (inactive) | 89.4% (inactive) | 97% (inactive) | 2.1% (inactive) | 94.9 | 97 | -0.53% (inactive) | -2.38% (inactive)
23 | CCSc1nnc2c(n1)OC=Nc1ccc(Br)cc1-2 | 92.5 | 86% (inactive) | 92.5% (inactive) | 79.3% (inactive) | 99.7% (inactive) | 12.9% (inactive) | 86.7 | 99.7 | -0.66% (inactive) | -4.67% (inactive)
24 | CCc1nnc2c3cnn(-c4ccccc4)c3ncn12 | 93.5 | 95% (inactive) | 93.5% (inactive) | 102% (inactive) | 110% (inactive) | 15.1% (inactive) | 94.6 | 110 | -3.92% (inactive) | 2.38% (inactive)
25 | O=C(OCc1ccccc1F)c1ccc2c(c1)OCCO2 | 122 | 86% (inactive) | 122% (inactive) | 103% (inactive) | 92% (inactive) | 9.29% (inactive) | 82.7 | 92 | -5.47% (inactive) | -5.08% (inactive)
26 | Cc1cc(NC(=O)CCC(=O)N(CCc2ccccc2)C(C(=O)NC2CCCC2)c2ccco2)no1 (stereo not given) | 85.5 | 99% (inactive) | 85.5% (inactive) | 79.2% (inactive) | 99.2% (inactive) | 4.1% (inactive) | 95.1 | 99.2 | 1.47% (inactive) | -2.13% (inactive)
27 | CC(=O)c1ccc(OCC(O)CN2CC(C)OC(C)C2)cc1 (stereo not given) | 108 | 80.5% (inactive) | 108% (inactive) | 99.7% (inactive) | 105% (inactive) | 14% (inactive) | 91.3 | 105 | -5.19% (inactive) | 4.13% (inactive)
28 | COc1cccc(C2C(C#N)=C(N)OC3=C2C(=O)CCC3)c1OC(=O)c1ccco1 (stereo not given) | 106 | 84% (inactive) | 106% (inactive) | 83.6% (inactive) | 99.7% (inactive) | 13.1% (inactive) | 86.6 | 99.7 | -4.53% (inactive) | 3.71% (inactive)
